Most compounds without a hit are left out; they make up all but 2.7% or so of the library.
PAFAH1B3 inh – PAFAH1B3 enzyme inhibitors, primary screen, biochemical, fluorescence polarization, human; Platelet-activating factor acetylhydrolase IB subunit alpha1 (Homo sapiens), Q15102; recombinant PAFAH1B3, FP-rhodamine probe; inhibition, % at 3.39 µM; 0.28% of 340,000 active;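 active means inhibition above the screen-wide average of all tested compounds plus 3 SD, cut at about 25% in these data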;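 further: 0% = enzyme with DMSO only and 100% = wells lacking PAFAH1B3 protein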
Target sequence (Q15102 whole entry, looked up): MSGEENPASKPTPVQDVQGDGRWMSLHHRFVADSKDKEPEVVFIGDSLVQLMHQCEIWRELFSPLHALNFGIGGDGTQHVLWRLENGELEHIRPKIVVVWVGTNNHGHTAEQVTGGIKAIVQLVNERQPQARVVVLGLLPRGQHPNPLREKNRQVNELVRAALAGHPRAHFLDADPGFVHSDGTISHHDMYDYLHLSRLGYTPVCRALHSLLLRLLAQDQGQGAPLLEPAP
PAFAH1B2 inh – PAFAH1B2 enzyme inhibitors, primary screen, biochemical, fluorescence polarization, human. Platelet-activating factor acetylhydrolase IB subunit alpha2 (Homo sapiens), P68402. recombinant PAFAH1B2, FP-rhodamine activity probe. inhibition, % at 3.39 µM. 1.2% of 340,000 active;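 active means inhibition above the mean of all tested compounds plus 3 SD, cut at about 24% in these data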;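 further: 0% = enzyme with DMSO and 100% = wells lacking PAFAH1B2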
Target sequence (P68402 whole entry, looked up): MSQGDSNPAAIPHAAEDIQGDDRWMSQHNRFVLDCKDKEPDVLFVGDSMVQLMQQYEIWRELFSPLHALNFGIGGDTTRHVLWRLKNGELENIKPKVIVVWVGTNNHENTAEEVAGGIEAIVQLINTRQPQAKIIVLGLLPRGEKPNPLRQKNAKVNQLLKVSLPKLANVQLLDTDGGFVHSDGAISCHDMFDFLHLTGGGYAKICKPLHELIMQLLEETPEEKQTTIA
PAFAH2 inh – PAFAH2 enzyme inhibitors, primary screen, biochemical, fluorescence polarization, human. recombinant PAFAH2, FP-rhodamine activity probe. inhibition, % at 3.39 µM. 0.99% of 340,000 active. AID 492956, 2010;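 active means inhibition above the mean over all tested compounds plus 3 SD, cut at about 30% in these data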;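 further: inhibitors block probe labeling of enzyme so polarization drops; 0% = enzyme with DMSO and 100% = wells lacking PAFAH2 protein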
pPAFAH FP inh – pPAFAH enzyme inhibitors, primary screen, biochemical, fluorescence polarization, human | recombinant pPAFAH, FP-rhodamine probe fluorescence polarization | 1.5% of 330,000 active | inhibition, % at 3.39 µM | Platelet-activating factor acetylhydrolase (Homo sapiens), Q13093;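 active means inhibition above the mean inhibition across the screen plus 3 SD, cut at about 25% in these data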;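 further: inhibitors block binding of the rhodamine activity-based probe so polarization drops; 0% = enzyme with DMSO and 100% = wells lacking pPAFAH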
ASAP1 GAP inh – inhibitors of human ASAP1 ArfGAP activity, primary screen, biochemical, fluorescence polarization | Arf-GAP with SH3 domain, ANK repeat and PH domain-containing protein 1 (Homo sapiens), … | ASAP1-stimulated ARF1 GTP hydrolysis, GDP FP detection | inhibition, % at 16.5 µM | 0.19% of 360,000 active; in the data active means inhibition above about 25%;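 further: 0% = vehicle with enzyme and substrate and 100% = no enzyme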
ARFGAP1 inh – inhibitors of rat ARFGAP1 GAP activity, primary screen, biochemical, fluorescence polarization, GDP tracer | AID 651572, 2012 | Arfgap1-stimulated ARF1 GTP hydrolysis, GDP FP detection | inhibition, % at 16.5 µM | ADP-ribosylation factor GTPase-activating protein 1 (Rattus norvegicus), Q62848 | 0.26% of 360,000 active;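 active means inhibition above a per-plate limit, mean inhibition of low control wells plus 3 SD, cut at about 25% in these data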;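 further: 0% = DMSO wells with enzyme and 100% = wells lacking Arfgap1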
Target sequence (Q62848 1-136 limits assumed): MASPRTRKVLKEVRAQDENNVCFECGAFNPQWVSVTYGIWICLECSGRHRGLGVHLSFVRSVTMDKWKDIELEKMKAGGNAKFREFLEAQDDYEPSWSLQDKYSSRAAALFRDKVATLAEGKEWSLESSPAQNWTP
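Material: truncated rat Arfgap1 GAP domain; Incubation: compound-enzyme preincubation 20 min, reaction 120 min, detection 60 min, 25 °C; Read-out: percent inhibition of Arfgap1-stimulated GTP hydrolysis; Technique: FP, GDP Alexa 633 tracer displaced from anti-GDP antibody, 620/688 nm; Controls: No-Arfgap1 wells (100%) versus DMSO full-reaction wells (0%); Replication: single well per compound.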
* = called active by the depositor; . = no result given.

SMILES	PAFAH1B3 inh	PAFAH1B2 inh	PAFAH2 inh	pPAFAH FP inh	ASAP1 GAP inh	ARFGAP1 inh
O=C(Nc1cccnc1)C1(c2ccccc2)CCCC1	10	19	1	5	-3	0
O=C(O)c1ccc(CNC(=O)C23CC4CC(CC(C4)C2)C3)cc1	9	29*	-8	2	-8	-2
C[C@@H]1CNCCN1c1ccc(N2CCS(=O)(=O)CC2)c(C#N)c1	.	.	.	.	-4	1
C[C@H](CO)N1C[C@H](C)[C@@H](CN(C)C(=O)NC2CCCCC2)OCc2cn(nn2)CCCC1=O	.	.	.	.	11	6
Cc1cc(N2CCNC[C@H]2C)ccc1N1C[C@@H](C)O[C@@H](C)C1	.	.	.	.	-3	8
COC(=O)Cn1cnc2c(NC(=O)c3ccccc3)ncnc21	.	.	.	.	16	7
O=c1c(O)c(-c2ccccc2)oc2cc(O)cc(O)c12	23	12	13	7	17	16
COc1cccc(NC(=O)COC(=O)CC2CC3CCC2C3)c1 (stereo not given)	1	8	78*	34*	7	-15
CN1CCCCC(NC(=O)c2c(F)cccc2F)C1=O (stereo not given)	.	.	.	.	0	10
O=C(COC(=O)c1cccc(Cl)c1Cl)NCc1cccs1	8	3	33*	33*	-16	-1
Cc1cccc(C)c1NC(=O)C(c1ccccc1)N1CCN(C/C=C/c2ccccc2)CC1 (stereo not given)	.	.	.	.	-9	2
CC(C)CNC(=O)COC(=O)c1ccc([N+](=O)[O-])cc1Cl	4	3	15	29*	0	2
Nc1c(C(=O)NC2CCCC2)c2nc3ccccc3nc2n1N	0	3	-1	25*	-2	1
O=C(OCC(=O)N1CCC(c2ccccc2)=N1)c1ccc([N+](=O)[O-])s1	16	15	21	25*	0	-16
Cc1ccc(S(=O)(=O)Oc2cccc(/C=N/n3cnnc3)c2)cc1	11	24*	-9	4	-6	-4
Cc1cc(C)c2nc(NNC(=O)c3cc(=O)c4ccccc4o3)sc2c1	22	8	16	26*	-3	-14
COc1ccc(OCC(=O)NCCCCCCNC(=O)COc2ccc(OC)cc2)cc1	2	3	-3	10	8	4
CCn1cc([N+](=O)[O-])c(C(=O)Nc2ccn(C34CC5CC(CC(C5)C3)C4)n2)n1	9	29*	1	-3	-2	-2
O=C(COC(=O)c1cccc(Oc2ccccc2)c1)NCc1ccco1	-5	1	36*	34*	2	-10
COC(=O)C[C@@H]1C[C@H]2c3cc(NC(=O)Nc4ccccc4F)ccc3O[C@H]2[C@@H](CO)O1	.	.	.	.	3	0
Oc1ccccc1CNc1cccc2cccnc12	14	1	2	34*	2	10
Cc1ccc(NC(=O)Cc2ccccc2Cl)cc1S(=O)(=O)N(C)C	0	-6	6	2	10	0
CCCCN(C(=O)CSc1cc(C)c2ccc(OC)cc2n1)c1c(N)n(Cc2ccccc2)c(=O)[nH]c1=O	9	-2	-5	0	4	-3
COC(=O)[C@]12C[C@H](CC(=O)NCCc3ccccc3OC)C(=O)N(CCC3=CCCCC3)C1=C[C@H](COCc1ccccc1)O[C@@H]2C	.	.	.	.	-3	1
Cn1c(NCCCO)nc2c(c1=O)C1(CCCCC1)Cc1ccccc1-2	5	19	0	-1	3	8
SMILES	PAFAH1B3 inh	PAFAH1B2 inh	PAFAH2 inh	pPAFAH FP inh	ASAP1 GAP inh	ARFGAP1 inh
C[C@@H]1CN([C@H](C)CO)C(=O)c2cccc(NC(=O)Nc3ccc(F)cc3)c2O[C@H]1CN(C)C(=O)Nc1ccc(C(F)(F)F)cc1	6	50*	0	-9	8	2
O=C(NCCN1CCCCC1)c1ccc(Oc2cc(Cl)cc(Cl)c2)o1	.	.	.	6	-12	4
C=CS(=O)(=O)N[C@@H](CSSC[C@H](NS(=O)(=O)C=C)C(=O)OC)C(=O)OC	.	.	.	.	-2	-18
CCOC(=O)NC1(NC(C)C)Oc2ccccc2O1	3	2	-3	9	12	9
O=c1c2ccccc2ncn1CCCSc1ccccc1	0	13	-10	4	-6	-12
COc1ccc(NS(=O)(=O)c2cccc(C(=O)N3CCCCCC3)c2)cc1	9	8	-1	31*	1	10
O=C(N/N=C/C1C(c2ccccc2)C1(Cl)Cl)c1cccc(Cl)c1 (stereo not given)	2	29*	-8	2	7	5
O=C(Nc1ccccn1)c1ccc(S(=O)(=O)c2ccc(Cl)cc2)cc1	1	24*	-4	1	-4	4
Oc1c(N=Nc2ccc(F)cc2)ccc2ccccc12	-29	-10	-24	5	-7	-1
CCC1CN(C(=O)NCc2ccccc2)c2cc(C)ccc2O1 (stereo not given)	50*	36*	71*	.	-8	0
O=C(CCS(=O)(=O)c1ccc2c(c1)NC(=O)CS2)NCCc1ccc(Cl)cc1	6	26*	1	5	2	6
CC(C)[C@H](NS(=O)(=O)c1ccc(F)cc1F)C(=O)N1CCC[C@H]1C(=O)NCCc1ccccc1Cl	.	.	.	.	6	-1
Cc1ccc(NS(=O)(=O)c2ccc(CCC(=O)NCc3ccccn3)cc2)cc1	-3	7	3	32*	-7	1
O=C(/C=C(\Nc1ccc(Cl)c(Cl)c1)c1ccccc1)c1ccccc1	.	.	.	.	-4	11
CN(CC(=O)Nc1ccc(Cl)c(Cl)c1)C(=O)C12CC3CC(CC(C3)C1)C2	6	26*	-10	1	14	2
CCCCCCCCN1C(=O)[C@@H](CC(=O)N2CCN(C(=O)C3CC3)CC2)C[C@@]2(C(=O)OC)C1=C[C@H](C(C)(C)C)O[C@@H]2C	.	.	.	.	1	10

Compound activity as filed in PubChem.
